What all share (assay type): functional
Assay [1] deals with Mus musculus. The assay can be described thus: In vivo euglycemic activity (administered by oral gavage) in C57/6J-ob/ob mice measured by normalization of blood glucose levels at a dose of 5 mg/kg.
Assay [2] concerns Mus musculus. Nature of the assay: In vivo euglycemic activity (administered by oral gavage) in C57/6J-ob/ob mice by normalization of blood glucose levels at a dose of 10 mg/kg. The gist of the method: (§1)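 Mice bled from retro-orbital sinus into tubes with 2% sodium heparin for baseline glucose, then dosed by oral gavage once daily for 4 days in 0.25% (w/v) methylcellulose in water, no pH adjustment (0.1 mL per 20 g). Bled 24 h after fourth dose. Samples centrifuged 2 min at 10000g. Plasma glucose measured by hexokinase UV method. Results scaled to vehicle (0%) and ciglitazone 50 mg/kg (100%).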

For assay [3], the system named is Mus musculus. Nature of the assay: In vivo euglycemic activity of the compound (administered by oral gavage) in C57/6J-ob/ob mice is measured by normalization of blood glucose levels at a dose of 25(mg/kg). The gist of the method:
as §1

Assay [4] has as its system Mus musculus. Nature of the assay: In vivo euglycemic activity of the compound (administered by oral gavage) in C57/6J-ob/ob mice is measured by normalization of blood glucose levels at a dose of 0.25(mg/kg). The gist of the method: as §1
In assay [5] the test system is Mus musculus. Nature of the assay: In vivo euglycemic activity (administered by oral gavage) in C57/6J-ob/ob mice by normalization of blood glucose levels at a dose of 0.5 mg/kg. The gist of the method: as §1
For assay [6], the system named is Mus musculus. Nature of the assay: In vivo euglycemic activity (administered by oral gavage) in C57/6J-ob/ob mice by normalization of blood glucose levels at a dose of 1 mg/kg. The gist of the method: as §1
Assay [7] has as its system Mus musculus. The assay can be described thus: In vivo euglycemic activity of the compound (administered by oral gavage) in C57/6J-ob/ob mice is measured by normalization of blood glucose levels at a dose of 2.5(mg/kg). The gist of the method:
as §1

Assay [8] has as its system Mus musculus. Nature of the assay: In vivo euglycemic activity of the compound (administered by oral gavage) in C57/6J-ob/ob mice is measured by normalization of blood glucose levels at a dose of 0.1(mg/kg). The gist of the method:
as §1

In the case of `O=C1NC(=O)C(Cc2ccc3c(c2)CCC(Cc2ccccc2)C3=O)S1` (stereo not drawn), the Normalization in assay [1] was 39%; in assay [2], 54%; in assay [3], 47%.
On to `Cc1ccc(-c2nc(CCC(=O)c3ccc(CC4SC(=O)NC4=O)cc3)co2)cc1` (stereo not drawn), for which the Normalization in assay [4] was determined as 15%; in assay [5], 0%.
With `Cc1oc(-c2cccs2)nc1CCC(=O)c1ccc(CC2SC(=O)NC2=O)cc1` (stereo not drawn), the Normalization in assay [4] was found to be 27%; in assay [6], 84%; in assay [5] it was 71%.
For the compound `O=C1NC(=O)C(Cc2ccc(C(=O)/C=C/c3ccc(OCc4ccccc4)cc3)cc2)S1` (stereo not drawn), the values for the Normalization in assay [1], in assay [2] and in assay [3] were 64%, 57% and 96%, respectively.
Regarding `Cc1ccc(-c2nc(CCC(=O)c3ccc(CC4SC(=O)NC4=O)s3)co2)cc1` (stereo not drawn), the Normalization in assay [7] was 0%; in assay [6] it was 10%.
As for `Cc1ccc(-c2nc(C/C=C/c3ccc(CC4SC(=O)NC4=O)s3)c(C)o2)cc1` (stereo not drawn), the Normalization in assay [7] is on record as 90%; in assay [4], 64%; in assay [6], 98%; in assay [5], 73%.
`Cc1oc(-c2ccc3ccccc3c2)nc1CCS(=O)(=O)c1ccc(CC2SC(=O)NC2=O)cc1` (stereo not drawn): the Normalization in assay [7] and in assay [1] was 0% throughout.
For `COc1c(C)cc(-c2nc(CCC(=O)c3ccc(CC4SC(=O)NC4=O)cc3)c(C)o2)cc1C` (stereo not drawn), the values for the Normalization in assay [6], in assay [5] and in assay [8] were 100%, 100% and 75%, respectively.
Regarding `Cc1oc(-c2ccccc2)nc1CNC(=O)c1ccc(CC2SC(=O)NC2=O)cc1` (stereo not drawn), the Normalization in assay [7] is 49%; in assay [1] it was 50%.
As to `O=C1NC(=O)C(Cc2ccc(C(=O)CCc3ccccc3)cc2)S1` (stereo not drawn), the Normalization stood at 53% in assay [1], 81% in assay [2] and 93% in assay [3].
`Cc1nc(-c2ccccc2)c(CCC(=O)c2ccc(CC3SC(=O)NC3=O)cc2)s1` (stereo not drawn): the results for the Normalization in assay [7] and in assay [1] were 0% and 61%, respectively.
For the compound `O=C1NC(=O)C(Cc2ccc(C(=O)/C=C/c3ccc(-c4ccccc4)cc3)cc2)S1` (stereo not drawn), the Normalization in assay [2] is given as 56%; in assay [3], 65%.
Take `O=C1NC(=O)C(Cc2ccc(C(=O)CCc3csc(-c4ccccc4)n3)cc2)S1` (stereo not drawn): the Normalization in assay [7] is 48%; in assay [1], 91%.
As to `O=C1NC(=O)C(Cc2ccc(C(=O)/C=C/c3ccccc3)cc2)S1` (stereo not drawn), the Normalization in assay [1] worked out at 23%; in assay [2], 65%; in assay [3], 99%.
The matching figures for `O=C1NC(=O)C(Cc2ccc(CCCc3ccccc3)cc2)S1` (stereo not drawn): 46%, 77% and 73%.
On to `Cc1oc(-c2ccc(Cl)cc2)nc1CCC(=O)c1ccc(CC2SC(=O)NC2=O)s1` (stereo not drawn), for which the values for the Normalization in assay [7] and in assay [6] were 100% and 51%, respectively.
`Cc1oc(-c2ccccc2)nc1CC(=O)Nc1ccc(CC2SC(=O)NC2=O)cc1` (stereo not drawn): the Normalization in assay [7] is recorded as 16%; in assay [1], 64%.
As to `O=C1NC(=O)C(Cc2ccc(C(=O)CCc3coc(-c4ccccc4)n3)cc2)S1` (stereo not drawn), the Normalization in assay [4] is listed as 52%; in assay [5], 30%.
In assay [3], `COCc1ccc(/C=C/C(=O)c2ccc(CC3SC(=O)NC3=O)cc2)cc1` (stereo not drawn) showed a Normalization of 0%.
For the compound `O=C1NC(=O)C(Cc2ccc3c(c2)CCC(Cc2ccccc2)O3)S1` (stereo not drawn), the values for the Normalization in assay [1], in assay [2] and in assay [3] were 48%, 70% and 91%, respectively.
`O=C1NC(=O)C(Cc2ccc(C(=O)/C=C/c3ccccc3O)cc2)S1` (stereo not drawn): the Normalization in assay [3] came out at 0%.
Turning to `Cc1oc(-c2ccccc2)nc1CCC(=O)c1ccc(CC2SC(=O)NC2=O)s1` (stereo not drawn), the Normalization in assay [7] worked out at 99%; in assay [1], 100%; in assay [6] it was 37%.

The record behind these values is ChEMBL document CHEMBL1126043, “Novel thiazolidine-2,4-diones as potent euglycemic agents” (1992).
